From ChEMBL document CHEMBL4725242, “Discovery of GS-9688 (Selgantolimod) as a Potent and Selective Oral Toll-Like Receptor 8 Agonist for the Treatment of Chronic Hepatitis B” (J Med Chem, 2020)
The source made the active and inactive calls.

How the values were obtained:
[1] = molecular target: Toll-like receptor 5 (Homo sapiens) (UniProt O60602); experiment: Agonist activity at human TLR5 expressed in HEK293 cells assessed as increase in NF-kappaB activation up to 10 uM incubated for 24 hrs by quanti-blue SEAP reporter gene assay; type: cell-based; conditions: dose microM <=10, time 24.0 hrs
Method in brief: (§1)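 HEK293 cells stably expressing individual human TLRs or other innate immune receptors, used as reporter gene assays. Minimum effective concentration defined as the level giving a 3-fold rise over background.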

[2] = Apparent permeability across apical to basolateral side in human Caco2 cells measured after 1 to 2 hrs by LC-MS/MS analysis; conditions: Caco-2
[3] = Apparent permeability across basolateral to apical side in human Caco2 cells measured after 1 to 2 hrs by LC-MS/MS analysis; conditions: Caco-2
[4] = Drug metabolism in human hepatocytes assessed as core oxidation; type: ADME, cell-based, Hepatocyte
[5] = Drug metabolism in human hepatocytes assessed as glucuronidation; type: ADME, cell-based, Hepatocyte
[6] = AUC (infinity) in Sprague-Dawley rat at 5 mg/kg, po administered via gavage by HPLC-MS analysis; type: ADME, organism-based; design: time infinity, route oral, dose 5 mg/kg; conditions: in vivo
Method in brief: (§2)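 Oral dosing in 2% ethanol/40% PEG 300/58% 0.01N HCl: Sprague Dawley rats 5 mg/kg, beagle dogs 0.5 mg/kg, cynomolgus monkeys 3 mg/kg.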

[7] = Oral bioavailability in Sprague-Dawley rat at 5 mg/kg administered via gavage by HPLC-MS analysis; type: ADME, organism-based; conditions: in vivo; method in brief: as §2
[8] = Clearance in Beagle dog at 0.25 mg/kg, iv administered as 30 mins infusion by HPLC-MS analysis; type: ADME, organism-based, Canis lupus familiaris; conditions: in vivo
Method in brief: (§3)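 30-min intravenous infusion: Sprague Dawley rats 1 mg/kg, beagle dogs 0.25 mg/kg, cynomolgus monkeys 0.1 mg/kg; n = 3 per species, reported as mean ± SD.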

[9] = Volume of distribution at steady state in Beagle dog at 0.25 mg/kg, iv administered as 30 mins infusion by HPLC-MS analysis; type: ADME, organism-based, Canis lupus familiaris; conditions: in vivo, read-out: Vdss; method in brief: as §3
[10] = Cmax in Beagle dog at 0.5 mg/kg, po administered via gavage by HPLC-MS analysis; type: ADME, organism-based, Canis lupus familiaris; design: route oral, dose 0.5 mg/kg; conditions: in vivo; method in brief: as §2
[11] = Oral bioavailability in cynomolgus monkey at 3 mg/kg administered via gavage by HPLC-MS analysis; type: ADME, organism-based, Macaca fascicularis; conditions: in vivo; method in brief: as §2
[12] = molecular target: Toll-like receptor 4 (Homo sapiens) (UniProt O00206); experiment: Agonist activity at human TLR4 expressed in HEK293 cells assessed as increase in NF-kappaB activation up to 10 uM incubated for 24 hrs by quanti-blue SEAP reporter gene assay; type: cell-based; conditions: dose microM <=10, time 24.0 hrs; method in brief: as §1
[13] = molecular target: T1, Toll-like receptor 9 (Homo sapiens) (UniProt Q9NR96); experiment: Agonist activity at human TLR9 expressed in HEK293 cells assessed as increase in NF-kappaB activation up to 10 uM incubated for 18 hrs by quanti-blue SEAP reporter gene assay; type: cell-based; conditions: dose microM <=10, time […]; method in brief: as §1
T1 sequence (whole entry): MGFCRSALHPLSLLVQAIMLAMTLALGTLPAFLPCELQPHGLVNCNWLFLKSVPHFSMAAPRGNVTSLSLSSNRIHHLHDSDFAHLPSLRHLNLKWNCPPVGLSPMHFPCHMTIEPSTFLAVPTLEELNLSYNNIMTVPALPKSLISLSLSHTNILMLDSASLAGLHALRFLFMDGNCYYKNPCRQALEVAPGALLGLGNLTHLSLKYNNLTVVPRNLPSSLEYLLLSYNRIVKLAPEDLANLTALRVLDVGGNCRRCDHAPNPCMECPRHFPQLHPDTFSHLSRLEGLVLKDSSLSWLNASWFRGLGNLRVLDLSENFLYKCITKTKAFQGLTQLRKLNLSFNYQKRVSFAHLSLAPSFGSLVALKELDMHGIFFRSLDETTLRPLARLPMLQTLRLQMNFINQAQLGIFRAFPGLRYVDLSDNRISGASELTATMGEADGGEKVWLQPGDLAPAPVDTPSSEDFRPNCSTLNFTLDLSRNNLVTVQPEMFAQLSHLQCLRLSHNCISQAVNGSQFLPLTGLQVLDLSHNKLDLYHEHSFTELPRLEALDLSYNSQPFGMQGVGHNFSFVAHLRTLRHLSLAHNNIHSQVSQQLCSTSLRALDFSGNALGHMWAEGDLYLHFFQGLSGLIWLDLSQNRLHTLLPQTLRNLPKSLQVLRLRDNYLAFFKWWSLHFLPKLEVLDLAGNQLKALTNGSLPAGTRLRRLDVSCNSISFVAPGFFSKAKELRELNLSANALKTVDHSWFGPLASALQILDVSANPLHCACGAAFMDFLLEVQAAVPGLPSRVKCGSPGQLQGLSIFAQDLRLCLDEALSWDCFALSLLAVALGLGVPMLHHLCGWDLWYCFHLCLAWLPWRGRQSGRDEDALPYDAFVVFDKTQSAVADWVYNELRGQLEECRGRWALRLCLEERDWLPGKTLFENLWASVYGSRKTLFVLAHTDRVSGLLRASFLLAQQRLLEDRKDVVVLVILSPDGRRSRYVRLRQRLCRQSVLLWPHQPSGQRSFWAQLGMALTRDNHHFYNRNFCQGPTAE

[14] = molecular target: Nucleotide-binding oligomerization domain-containing protein 2 (Homo sapiens) (UniProt Q9HC29); experiment: Agonist activity at human NOD2 expressed in HEK293 cells assessed as increase in NF-kappaB activation up to 10 uM incubated for 24 hrs by quanti-blue SEAP reporter gene assay; type: cell-based; conditions: dose microM <=10, time 24.0 hrs; method in brief: as §1
[15] = molecular target: T2, C-type lectin domain family 7 member A (Homo sapiens) (UniProt Q9BXN2); experiment: Agonist activity at human Dectin1a expressed in HEK293 cells assessed as increase in NF-kappaB activation up to 10 uM incubated for 24 hrs by quanti-blue SEAP reporter gene assay; type: cell-based; conditions: dose microM <=10, time 24.0 hrs; method in brief: as §1
T2 sequence (whole entry): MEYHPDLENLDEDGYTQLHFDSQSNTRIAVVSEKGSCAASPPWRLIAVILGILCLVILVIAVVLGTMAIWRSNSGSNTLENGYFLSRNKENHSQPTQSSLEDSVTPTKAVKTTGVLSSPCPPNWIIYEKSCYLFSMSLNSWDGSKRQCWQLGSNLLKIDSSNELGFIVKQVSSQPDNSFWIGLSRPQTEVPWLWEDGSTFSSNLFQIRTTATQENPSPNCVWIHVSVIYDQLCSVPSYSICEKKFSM

[16] = molecular target: T2, C-type lectin domain family 7 member A (Homo sapiens); experiment: Agonist activity at human Dectin1b expressed in HEK293 cells assessed as increase in NF-kappaB activation up to 10 uM incubated for 24 hrs by quanti-blue SEAP reporter gene assay; type: cell-based; conditions: dose microM <=10, time 24.0 hrs; method in brief: as §1
PBMC = experiment: Immunomodulatory activity in human primary hepatocytes infected with HBV assessed as stimulation of CD8+T cell response to virus by measuring degradation of cccDNA treated with media from PBMC stimulated with 10 nM compound for 10 days; type: functional, cell-based; conditions: time 10.0 day
[17] = tested on: Probable ATP-dependent RNA helicase DDX58 (Homo sapiens); experiment: Agonist activity at human RIG1 expressed in HEK293 cells assessed as induction of IFN-inducible ISG54 promoter activity up to 10 uM after overnight incubation by secreted lucia luciferase reporter gene assay; conditions: dose microM <=10

Nucleotide-binding oligomerization domain-containing protein 2 (Homo sapiens), sequence (Q9HC29 whole entry, the tested form may be a part): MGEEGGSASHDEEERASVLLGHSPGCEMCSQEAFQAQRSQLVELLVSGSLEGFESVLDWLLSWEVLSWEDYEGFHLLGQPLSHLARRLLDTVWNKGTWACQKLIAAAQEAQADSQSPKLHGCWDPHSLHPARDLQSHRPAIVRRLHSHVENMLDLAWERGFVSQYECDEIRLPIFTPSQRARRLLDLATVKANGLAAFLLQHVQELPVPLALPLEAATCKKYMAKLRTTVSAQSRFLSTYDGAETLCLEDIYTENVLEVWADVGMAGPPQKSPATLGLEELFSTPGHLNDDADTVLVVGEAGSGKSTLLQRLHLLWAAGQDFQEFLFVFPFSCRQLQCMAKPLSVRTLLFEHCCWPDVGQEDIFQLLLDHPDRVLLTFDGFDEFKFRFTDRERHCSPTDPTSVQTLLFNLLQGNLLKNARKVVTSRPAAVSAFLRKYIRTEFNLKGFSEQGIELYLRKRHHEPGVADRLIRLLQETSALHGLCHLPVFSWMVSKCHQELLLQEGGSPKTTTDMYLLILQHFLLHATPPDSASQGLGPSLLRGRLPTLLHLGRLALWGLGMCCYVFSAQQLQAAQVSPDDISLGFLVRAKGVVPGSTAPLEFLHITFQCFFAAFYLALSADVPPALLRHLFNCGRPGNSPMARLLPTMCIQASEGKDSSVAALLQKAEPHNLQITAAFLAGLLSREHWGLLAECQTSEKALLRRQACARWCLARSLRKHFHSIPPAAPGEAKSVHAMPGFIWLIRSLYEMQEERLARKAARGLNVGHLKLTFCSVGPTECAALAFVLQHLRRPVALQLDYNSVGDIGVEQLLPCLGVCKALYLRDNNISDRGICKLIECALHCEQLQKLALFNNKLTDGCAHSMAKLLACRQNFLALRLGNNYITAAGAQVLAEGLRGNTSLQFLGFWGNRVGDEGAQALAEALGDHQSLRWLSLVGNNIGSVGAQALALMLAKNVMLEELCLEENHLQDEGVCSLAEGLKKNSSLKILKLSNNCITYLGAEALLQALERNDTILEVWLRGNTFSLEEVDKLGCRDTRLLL
Toll-like receptor 5 (Homo sapiens), sequence (O60602 whole entry): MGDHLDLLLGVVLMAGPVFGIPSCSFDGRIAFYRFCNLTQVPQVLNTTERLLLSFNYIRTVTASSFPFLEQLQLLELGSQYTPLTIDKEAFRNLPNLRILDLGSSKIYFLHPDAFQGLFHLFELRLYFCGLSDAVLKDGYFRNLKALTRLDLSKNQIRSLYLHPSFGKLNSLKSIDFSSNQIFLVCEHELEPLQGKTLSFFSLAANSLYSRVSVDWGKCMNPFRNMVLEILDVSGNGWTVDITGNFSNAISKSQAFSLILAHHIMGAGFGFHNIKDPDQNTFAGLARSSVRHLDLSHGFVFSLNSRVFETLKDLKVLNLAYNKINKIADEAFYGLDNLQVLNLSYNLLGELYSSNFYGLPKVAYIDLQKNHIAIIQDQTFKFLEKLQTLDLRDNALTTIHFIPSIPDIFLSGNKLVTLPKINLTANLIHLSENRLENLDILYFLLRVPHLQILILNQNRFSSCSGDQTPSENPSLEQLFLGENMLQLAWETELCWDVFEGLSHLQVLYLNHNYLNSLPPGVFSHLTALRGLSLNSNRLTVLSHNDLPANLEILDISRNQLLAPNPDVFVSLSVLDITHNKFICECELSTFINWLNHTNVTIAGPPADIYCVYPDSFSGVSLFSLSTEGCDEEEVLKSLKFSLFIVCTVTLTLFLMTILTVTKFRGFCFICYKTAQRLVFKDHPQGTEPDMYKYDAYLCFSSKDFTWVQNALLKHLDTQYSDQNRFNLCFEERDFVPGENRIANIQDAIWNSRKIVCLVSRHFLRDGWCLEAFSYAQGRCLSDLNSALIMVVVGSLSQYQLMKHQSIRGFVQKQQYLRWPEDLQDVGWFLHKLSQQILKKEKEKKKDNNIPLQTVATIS
Toll-like receptor 4 (Homo sapiens), sequence (O00206 whole entry): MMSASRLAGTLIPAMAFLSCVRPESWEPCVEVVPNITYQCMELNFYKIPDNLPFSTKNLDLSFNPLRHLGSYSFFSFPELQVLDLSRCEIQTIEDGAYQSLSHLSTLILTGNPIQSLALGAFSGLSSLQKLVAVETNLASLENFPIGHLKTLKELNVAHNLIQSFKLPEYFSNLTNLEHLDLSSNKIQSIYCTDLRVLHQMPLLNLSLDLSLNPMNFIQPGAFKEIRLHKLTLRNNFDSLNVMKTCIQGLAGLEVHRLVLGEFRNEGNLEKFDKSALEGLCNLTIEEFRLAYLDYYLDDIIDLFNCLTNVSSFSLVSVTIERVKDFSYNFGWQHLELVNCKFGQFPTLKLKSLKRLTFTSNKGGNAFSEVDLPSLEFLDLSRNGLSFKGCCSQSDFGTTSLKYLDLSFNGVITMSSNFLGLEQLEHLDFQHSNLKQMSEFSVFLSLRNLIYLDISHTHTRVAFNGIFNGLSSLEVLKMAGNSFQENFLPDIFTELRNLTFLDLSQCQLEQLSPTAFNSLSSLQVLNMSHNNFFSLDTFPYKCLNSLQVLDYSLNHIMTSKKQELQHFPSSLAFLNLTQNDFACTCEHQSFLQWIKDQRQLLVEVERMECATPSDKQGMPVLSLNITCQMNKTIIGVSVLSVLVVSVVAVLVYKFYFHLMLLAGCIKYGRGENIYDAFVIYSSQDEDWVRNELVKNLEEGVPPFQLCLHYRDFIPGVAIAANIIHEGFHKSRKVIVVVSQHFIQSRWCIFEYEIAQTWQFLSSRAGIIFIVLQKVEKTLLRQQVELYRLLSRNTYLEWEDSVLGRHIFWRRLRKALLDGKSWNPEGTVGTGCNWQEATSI

Activity [1]: inactive
Papp A→B [2]: 7.9 ×10⁻⁶ cm/s
Papp B→A [3]: 11 ×10⁻⁶ cm/s
Drug metabolism [4]: Metabolite_Notdetected
Drug metabolism [5]: Metabolite_Detected
AUC(0-inf) [6]: 0.827 µM·h
bioavailability [7]: 8.8%
clearance [8]: 20 mL/min/kg
Vd [9]: 1.01 L/kg
Cmax [10]: 9.7 nM
bioavailability [11]: 0.3%
Activity [12]: inactive
Activity [13]: inactive
Activity [14]: inactive
Activity [15]: inactive
Activity [16]: inactive
Activity [17]: inactive
Structure (SMILES): CCCC[C@](C)(CO)Nc1nc(N)nc2cc(F)cnc12 [SELGANTOLIMOD]
Activity (PBMC): inactive
